Calls of active or inactive are those of the source. The calls are words filed in the database; no cut-off is given here.
What was measured:
HCT-116 [1] = assay: Anticancer activity against human HCT-116 cells assessed as cell growth inhibition incubated for 3 days by methylene blue staining based colorimetric assay; assay type: functional; details: HCT-116, 72 h
[2] = tested on: Panel NCI-60 (60 carcinoma cell lines); assay: Anticancer activity against human Panel NCI-60 (60 carcinoma cell lines) cells assessed as cell growth inhibition at 10 uM incubated for 3 days by methylene blue staining based colorimetric assay relative to control; assay type: functional; parameters: scale not given: the % may be the effect or the level left; details: time 3 day
Summary of the method: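 NCI-60 one-dose screen at a single concentration of 10 μM. Read-out is mean growth percentage across the panel; positive values denote cytostatic activity and negative values cytotoxicity.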

[3] = Metabolic stability in human Liver S9 fraction assessed as disappearance of compound and measured after 2 hrs by LC-ESI-MS analysis; assay type: ADME, subcellular; details: s9, 2 h
Summary of the method: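 Human liver S9 fraction assay. Substrate 0.02 mM, 0.1 M buffer and 1 mM NADPH preincubated 10 min at 37 °C, then S9 (0.5 mg) added in 1 mL total; run in duplicate. Aliquots taken every 15 min or at 1 h and 2 h, residue taken up in methanol, diluted 1:1 with water and analysed by LC-ESI-MS tracking M+1 ions.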

[4] = tested on: Panel NCI-60 (60 carcinoma cell lines); assay: Anticancer activity against human Panel NCI-60 (60 carcinoma cell lines) cells assessed as total cell growth inhibition incubated for 3 days by methylene blue staining based colorimetric assay relative to control; assay type: functional; details: 72 h, time 3 day
Summary of the method: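 NCI-60 five-dose screen at five concentrations. […] TGI is the concentration giving total growth inhibition.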

HCT-116 [5] = assay: Induction of apoptosis in human HCT116 cells assessed as increase in cleaved PARP1 level at 5 to 10 uM incubated for 24 hrs by Western blot analysis; assay type: functional, cell-based; details: dose 5-10 µM
Summary of the method: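 HCT116 cells treated 24 h at the indicated concentrations. Lysates normalized by BCA, run on 12.5% SDS-PAGE and transferred to PVDF. Blocked 1 h in 5% milk/PBST, primary antibody against cleaved PARP overnight at 4 °C, then HRP secondary 1:10 000 and ECL detection.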

HT-1080 = assay: Anticancer activity against human HT-1080 cells assessed as cell growth inhibition incubated for 3 days by methylene blue staining based colorimetric assay; assay type: functional; details: HT-1080, 72 h
Summary of the method: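 Cells kept in DMEM with 10% calf or fetal bovine serum plus penicillin/streptomycin (1000 U/ml each) at 37 °C, 5% CO2. Seeded at 5000/well (n = 3), treated next day, then after 3 days fixed/stained 30 min at room temperature with methylene blue saturated in 50% ethanol.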

Row | Structure (SMILES) | IC50 (HCT-116 [1]) [µM] | other results
1 | O=C(CCCCCNC(=O)c1cc(=O)c(O)co1)Nc1ccccc1 | > 100 | 
2 | O=C(CCCCNC(=O)c1cc(=O)c(O)co1)Nc1ccccc1 | > 100 | 
3 | C/C(=N\O)C(=O)NCCCCC(=O)Nc1ccccc1 | > 100 | 
4 | COc1ccc(-c2cnc(NC(=O)CCCCCCNC(=O)C(O)(O)C(F)(F)F)s2)cc1 |  | TGI [4]: 8.51 µM
5 | CC(=O)C(=O)NCCCCC(=O)Nc1ccccc1 | > 100 | 
6 | O=C(CCCCCNC(=O)c1ccc[nH]1)Nc1ccccc1 | > 100 | 
7 | O=C(CCCNC(=O)C(O)(O)C(F)(F)F)Nc1ccccc1 | 34.8 | 
8 | O=C(CCCCCCNC(=O)C(O)(O)C(F)(F)F)Nc1ncc(-c2ccc(Br)cc2)s1 |  | Activity [2]: -11.47%; TGI [4]: 11.4 µM; Activity (HCT-116 [5]): Active
9 | C/C(=N\O)C(=O)NCCCCCC(=O)Nc1ccccc1 | > 100 | 
10 | O=C(CCCCCCC(=O)Nc1ccccc1)NO [VORINOSTAT] |  | IC50 (HT-1080): 3.56 µM
11 | O=C(CCCCCCNC(=O)c1cc(=O)c(O)co1)Nc1ccccc1 | > 100 | 
12 | O=C(CCCCCCCNC(=O)c1cc(=O)c(O)co1)Nc1ccccc1 | > 100 | 
13 | O=C(CCCCCCCNC(=O)C(O)(O)C(F)(F)F)Nc1ccccc1 | 41.7 | 
14 | O=C(CCCCCCNC(=O)C(O)(O)C(F)(F)F)Nc1ncc(-c2ccccc2)s1 |  | Activity [2]: -10.06%
15 | CC(=O)C(=O)NCCCCCCC(=O)Nc1ccccc1 | > 100 | 
16 | OC(c1c(F)c(F)c(-n2cc(-c3ccccc3)nn2)c(F)c1F)C(F)(F)F (stereo not drawn) | > 100 | 

Second part, led by results:

Row | IC50 (HCT-116 [1]) [µM] | Structure (SMILES) | other results
17 | 3.87 | COc1ccc(OC)c(NC(=O)CCCCCCNC(=O)C(O)(O)C(F)(F)F)c1 | Activity [2]: 35%
18 | 10.8 | O=C(CCCCCCNC(=O)C(O)(O)C(F)(F)F)Nc1nccs1 | Stability [3]: Stable
19 | 10.3 | O=C(CCCCCCNC(=O)C(O)(O)C(F)(F)F)Nc1nc2ccc(Br)cc2s1 | 
20 | 12.1 | CC(=O)c1ccc(NC(=O)CCCCCCNC(=O)C(O)(O)C(F)(F)F)cc1 | 
21 | 7.57 | O=C(CCCCCCNC(=O)C(O)(O)C(F)(F)F)Nc1ccc(F)cc1 | 
22 | 17.2 | Cc1ccc(S(=O)(=O)Nc2ccc(NC(=O)CCCCCCNC(=O)C(O)(O)C(F)(F)F)cc2)cc1 | 
23 | 6.47 | O=C(CCCCCCNC(=O)C(O)(O)C(F)(F)F)Nc1nc2ccc(F)cc2s1 | 
24 | 6.48 | O=C(CCCCCCNC(=O)C(O)(O)C(F)(F)F)Nc1cccc2ccccc12 | 
25 | 3.06 | O=C(CCCCCCNC(=O)C(O)(O)C(F)(F)F)Nc1cccc(Br)c1 | 
26 | 3.45 | O=C(CCCCCCNC(=O)C(O)(O)C(F)(F)F)Nc1nc2ccccc2o1 | 
27 | 20.3 | O=C(CCCCNC(=O)C(O)(O)C(F)(F)F)Nc1ccccc1 | 
28 | 10.1 | Cc1nc(NC(=O)CCCCCCNC(=O)C(O)(O)C(F)(F)F)sc1-c1ccccc1 | 
29 | 22.2 | O=C(CCCCCCNC(=O)C(O)(O)C(F)(F)F)Nc1c(F)cc(F)cc1F | 
